Measured values published in PMC6613170 (Proceedings of the National Academy of Sciences of the …, 2019).

What was measured:
MDCK cells [1] = experiment: MDCK cyst assay; type: cell-based, canine
MDCK cells [2] = experiment: cAMP ELISA in forskolin-challenged MDCK cells; type: cell-based, canine; settings: 15 min
Procedure, shortened: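 MDCK cells in 2D culture (DMEM, 10% FBS) are pretreated for 1 h with test compound (3 µM), with or without roflumilast (100 nM), then challenged with forskolin (3 µM, 15 min). Intracellular and extracellular cAMP are measured with a commercial cAMP ELISA kit. Intracellular data are mean ± SD of n = 7 experiments; extracellular data come from three independent experiments.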

CFTR = CFTR assay; type: cell-based, canine; settings: 100 nM PGE2
[3] = test system: primary human ADPKD cells; experiment: Primary human kidney cell cyst assay; type: cell-based
Procedure, shortened: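 Primary epithelial cells from single kidney cysts of an ADPKD patient are grown in biogels with RenalCyte medium. Cysts form spontaneously or with 10 nM vasopressin, across graded test compound concentrations. Cysts are counted by manual imaging or automated whole-well imaging. Values are given as SD of four treatments.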

S133D-PDE4D5 = S133D-PDE4D5 (Homo sapiens, UniProt Q08499, S197D); experiment: cAMP phosphodiesterase assay, MK2 phosphomimetic mutant; type: biochemical
Procedure, shortened: (§1)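 PDE4 constructs were expressed from pcDNA3.1 (mutants by site-directed mutagenesis) after lipid transfection into mammalian cells. Lysate was spun at 2,000 × g for 10 min, then 100,000 × g for 30 min, and supernatant protein was measured by BCA. cAMP hydrolysis used 200 ng–1 µg protein per reaction for 10 min, within the linear range.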

PDE4A4 = PDE4A4 (Homo sapiens, UniProt P27815); experiment: cAMP phosphodiesterase assay, long isoform PDE4A4; type: biochemical; settings: compared with the other long isoforms
Procedure, shortened: as §1

OX161 cells = experiment: OX161 cyst assay; type: cell-based, human
Ser651Asp-PDE4D5 = Ser651Asp-PDE4D5 (Homo sapiens, UniProt Q08499, S715D); experiment: cAMP phosphodiesterase assay, Erk phosphomimetic mutant; type: biochemical
Procedure, shortened: as §1

[4] = test system: short isoforms of PDE4A, B, and D families; experiment: cAMP phosphodiesterase assay, short PDE4 isoforms; type: biochemical
Procedure, shortened: (§2)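 PDE4 constructs, including site-directed mutants, are expressed from pcDNA3.1 in transfected mammalian cells. Cells are lysed mechanically in KHEM buffer (50 mM KCl, 10 mM EGTA, 50 mM Hepes, 1.92 mM MgCl2, pH 7.4). Lysate is cleared at 2,000 × g for 10 min, then 100,000 × g for 30 min. Supernatant (200 ng–1 µg protein per reaction, BCA) is assayed for cAMP hydrolysis for 10 min under linear conditions.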

MDCK cells [5] = experiment: xCELLigence impedance-based proliferation assay; type: cell-based, canine; settings: 2D culture; MR-L2 added 24 h after inception
Procedure, shortened: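 MDCK cells are plated at 5,000 cells per well in 2D culture and left to adhere for 24 h. Test compound is then added, and cell number is followed by xCELLigence electrical-impedance monitoring.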

PDE4C3 = PDE4C3 (Homo sapiens, UniProt Q08493); experiment: cAMP phosphodiesterase assay, long isoform PDE4C3; type: biochemical
Procedure, shortened: as §2

DD1-R499D-PDE4D5 = DD1-R499D-PDE4D5 (Homo sapiens, UniProt Q08499, N238A/N239A/R237A/R563D); experiment: cAMP phosphodiesterase assay, dimerization-deficient mutant; type: biochemical
Procedure, shortened: as §1

[6] = test system: truncated core catalytic domain of PDE4D without UCR1, UCR2, and C-terminal tail; experiment: cAMP phosphodiesterase assay, truncated catalytic domain construct; type: biochemical; settings: n = 4
Procedure, shortened: as §2

MDCK cells [7] = experiment: DNA normalized ATP levels in MDCK cystic cultures; type: cell-based, canine; settings: MR-L2 3 µM; ± SD
S126D:S133D-PDE4D5 = S126D:S133D-PDE4D5 (Homo sapiens, UniProt Q08499, S190D/S197D); experiment: cAMP phosphodiesterase assay, PKA/MK2 double phosphomimetic mutant; type: biochemical; settings: relative to S126D-PDE4D5
Procedure, shortened: as §2

[8] = test system: primary human ADPKD cells; experiment: Primary human ADPKD cell viability; type: cell-based; settings: unstimulated and vasopressin-treated cultures
Procedure, shortened: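 Primary epithelial cells cultured from single kidney cysts of a patient with ADPKD, kept in supplier's proprietary media. For the cyst assay, cells were grown in biogels with RenalCyte media in 96- or 384-well format. Viability was read as luminescence-based detection of ATP as a function of living cells.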

human long form PDE4D5 = human long form PDE4D5 (Homo sapiens, UniProt Q08499); experiment: cAMP phosphodiesterase assay, long isoform PDE4D5; type: biochemical
Procedure, shortened: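 Human PDE4D5 is expressed from pcDNA3.1 in transfected mammalian cells. The 100,000 × g supernatant of KHEM-buffer lysates (200 ng–1 µg protein) is assayed for cAMP hydrolysis for 10 min under linear conditions, with test compound at 3, 10, 30 and 100 µM. Velocity is analysed by Eadie–Hofstee plot to give Vmax and Km for cAMP.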

PDE4B1 = PDE4B1 (Homo sapiens, UniProt Q07343); experiment: cAMP phosphodiesterase assay, long isoform PDE4B1; type: biochemical
Procedure, shortened: as §2

human long form PDE4D5, sequence (Q08499 1-745 isoform Q08499-6): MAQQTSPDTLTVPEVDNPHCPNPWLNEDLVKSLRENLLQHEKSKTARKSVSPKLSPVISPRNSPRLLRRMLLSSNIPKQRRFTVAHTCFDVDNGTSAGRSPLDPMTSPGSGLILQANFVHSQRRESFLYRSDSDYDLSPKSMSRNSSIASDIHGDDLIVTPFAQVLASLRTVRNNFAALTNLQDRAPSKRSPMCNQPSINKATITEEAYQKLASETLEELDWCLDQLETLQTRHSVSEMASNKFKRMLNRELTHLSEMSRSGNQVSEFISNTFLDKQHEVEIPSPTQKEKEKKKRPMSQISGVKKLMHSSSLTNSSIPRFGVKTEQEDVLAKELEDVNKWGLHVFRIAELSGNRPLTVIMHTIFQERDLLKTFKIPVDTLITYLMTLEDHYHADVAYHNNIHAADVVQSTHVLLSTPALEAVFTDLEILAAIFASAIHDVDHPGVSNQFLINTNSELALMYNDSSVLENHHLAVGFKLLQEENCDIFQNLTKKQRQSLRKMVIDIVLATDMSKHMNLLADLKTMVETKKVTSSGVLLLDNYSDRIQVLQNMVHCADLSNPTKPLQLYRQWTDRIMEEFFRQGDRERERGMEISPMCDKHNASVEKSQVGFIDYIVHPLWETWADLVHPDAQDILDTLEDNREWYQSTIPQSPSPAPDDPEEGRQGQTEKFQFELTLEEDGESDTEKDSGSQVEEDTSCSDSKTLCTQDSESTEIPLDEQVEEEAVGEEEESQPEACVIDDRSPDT
PDE4A4, sequence (P27815 whole entry, canonical isoform): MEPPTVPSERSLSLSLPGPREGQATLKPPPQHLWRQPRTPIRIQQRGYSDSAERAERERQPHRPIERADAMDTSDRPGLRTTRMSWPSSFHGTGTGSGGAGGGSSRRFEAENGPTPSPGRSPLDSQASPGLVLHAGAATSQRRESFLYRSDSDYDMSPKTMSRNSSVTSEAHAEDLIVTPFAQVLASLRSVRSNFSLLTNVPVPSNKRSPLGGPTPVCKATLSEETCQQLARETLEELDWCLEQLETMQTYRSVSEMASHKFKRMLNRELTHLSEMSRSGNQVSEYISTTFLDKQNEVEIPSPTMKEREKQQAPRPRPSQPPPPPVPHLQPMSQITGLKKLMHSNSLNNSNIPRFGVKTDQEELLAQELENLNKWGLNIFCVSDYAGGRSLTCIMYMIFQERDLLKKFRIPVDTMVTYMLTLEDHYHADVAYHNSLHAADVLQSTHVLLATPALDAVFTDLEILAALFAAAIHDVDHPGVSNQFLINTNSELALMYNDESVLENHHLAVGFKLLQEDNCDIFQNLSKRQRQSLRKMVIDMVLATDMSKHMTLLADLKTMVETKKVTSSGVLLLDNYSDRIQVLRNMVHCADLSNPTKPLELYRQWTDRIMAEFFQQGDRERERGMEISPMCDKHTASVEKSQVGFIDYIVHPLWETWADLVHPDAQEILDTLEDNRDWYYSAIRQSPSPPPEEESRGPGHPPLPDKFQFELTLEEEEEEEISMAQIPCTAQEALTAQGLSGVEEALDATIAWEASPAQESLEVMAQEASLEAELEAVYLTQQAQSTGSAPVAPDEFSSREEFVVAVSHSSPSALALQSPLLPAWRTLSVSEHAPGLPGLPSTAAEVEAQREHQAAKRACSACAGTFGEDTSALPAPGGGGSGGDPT
PDE4C3, sequence (Q08493 1-680 isoform Q08493-3, species assumed): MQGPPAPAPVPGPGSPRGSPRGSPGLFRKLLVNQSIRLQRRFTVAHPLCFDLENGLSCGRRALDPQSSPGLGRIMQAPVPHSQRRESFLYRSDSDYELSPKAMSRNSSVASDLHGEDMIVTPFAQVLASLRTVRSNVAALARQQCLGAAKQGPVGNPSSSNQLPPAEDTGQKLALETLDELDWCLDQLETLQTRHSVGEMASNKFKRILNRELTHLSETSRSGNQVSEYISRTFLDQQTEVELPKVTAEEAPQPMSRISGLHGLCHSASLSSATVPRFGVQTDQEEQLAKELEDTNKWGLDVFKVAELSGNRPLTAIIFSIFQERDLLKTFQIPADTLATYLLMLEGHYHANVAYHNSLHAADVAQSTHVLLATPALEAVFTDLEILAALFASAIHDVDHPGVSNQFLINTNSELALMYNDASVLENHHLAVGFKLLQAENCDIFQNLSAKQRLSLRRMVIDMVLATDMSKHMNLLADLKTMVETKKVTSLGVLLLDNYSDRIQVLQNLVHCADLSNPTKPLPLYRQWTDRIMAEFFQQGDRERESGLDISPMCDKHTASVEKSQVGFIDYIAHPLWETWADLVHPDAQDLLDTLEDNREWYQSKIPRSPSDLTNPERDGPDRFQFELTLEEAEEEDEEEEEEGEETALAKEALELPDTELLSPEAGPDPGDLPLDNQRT
PDE4B1, sequence (Q07343 whole entry, species assumed, canonical isoform): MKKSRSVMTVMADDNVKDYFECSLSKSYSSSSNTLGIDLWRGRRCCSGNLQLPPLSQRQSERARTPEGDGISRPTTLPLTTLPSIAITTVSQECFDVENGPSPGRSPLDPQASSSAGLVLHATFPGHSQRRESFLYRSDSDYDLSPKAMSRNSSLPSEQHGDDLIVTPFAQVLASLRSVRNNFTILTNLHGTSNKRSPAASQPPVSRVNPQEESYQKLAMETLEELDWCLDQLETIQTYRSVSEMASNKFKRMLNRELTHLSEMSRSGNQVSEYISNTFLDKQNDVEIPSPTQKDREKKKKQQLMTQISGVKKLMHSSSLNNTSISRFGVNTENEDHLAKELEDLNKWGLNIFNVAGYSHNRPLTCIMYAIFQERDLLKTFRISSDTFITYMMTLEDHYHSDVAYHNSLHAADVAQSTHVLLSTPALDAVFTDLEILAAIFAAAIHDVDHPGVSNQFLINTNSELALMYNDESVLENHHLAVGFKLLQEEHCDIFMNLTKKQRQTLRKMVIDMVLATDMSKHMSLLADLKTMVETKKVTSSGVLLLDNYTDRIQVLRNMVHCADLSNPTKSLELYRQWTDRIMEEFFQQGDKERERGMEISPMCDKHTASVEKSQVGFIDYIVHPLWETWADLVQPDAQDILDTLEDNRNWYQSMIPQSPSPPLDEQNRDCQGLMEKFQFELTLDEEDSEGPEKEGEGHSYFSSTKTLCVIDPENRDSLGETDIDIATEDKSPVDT
Ser651Asp-PDE4D5, sequence (Q08499 1-745 isoform Q08499-6 S651D): as the sequence (Q08499 1-745 isoform Q08499-6) above, with S651D counted along it
S133D-PDE4D5, sequence (Q08499 1-745 isoform Q08499-6 S133D): as the sequence (Q08499 1-745 isoform Q08499-6) above, with S133D counted along it
DD1-R499D-PDE4D5, sequence (Q08499 1-745 isoform Q08499-6 R173A/N174A/N175A/R499D): as the sequence (Q08499 1-745 isoform Q08499-6) above, with R173A, N174A, N175A, R499D counted along it
S126D:S133D-PDE4D5, sequence (Q08499 1-745 isoform Q08499-6 S126D/S133D): as the sequence (Q08499 1-745 isoform Q08499-6) above, with S126D, S133D counted along it

For O=C(Nc1c(Cl)cncc1Cl)c1ccc(OC(F)F)c(OCC2CC2)c1 [roflumilast, reference compound], the “effect on suppression of cystogenesis by MR-L2 (3 µM)” value (MDCK cells [1]; roflumilast 100 nM, PGE2 300 nM) was “interdict the suppression of cystogenesis” and the “effect on suppression of forskolin-stimulated cAMP accumulation by MR-L2 (3 µM)” value (MDCK cells [2]; roflumilast 100 nM cotreatment, forskolin 3 µM) was “ablated the suppressive effect of MR-L2”.
In the case of O=C(O)c1ccc(/C=C2\SC(=S)N(c3cccc(C(F)(F)F)c3)C2=O)cc1 [CFTRINH172, reference compound], the PGE2-induced membrane depolarization (CFTR; CFTR inhibitor 100 µM) is reported as “reversed”.
In the case of CCc1nc(-c2ccc(Cl)c(F)c2)nn1CC(=O)NCc1cc(Cl)cc(Cl)c1 [MR-L2, 2-(3-(4-chloro-3-fluorophenyl)-5-ethyl-1H-1,2,4-triazol-1-yl)-N-(3,5-dichlorobenzyl)acetamide], the “number of cysts formed in 3D culture” value ([3]; unstimulated (spontaneous cyst formation)) is reported as “clearly suppressed the number of cysts”, the “number of cysts formed in 3D culture” value ([3]; vasopressin-treated (10 nM)) is reported as “clearly suppressed the number of cysts” and the “activation of S133D-PDE4D5” value (S133D-PDE4D5) is reported as “activated by MR-L2 to a similar extent to wild-type PDE4D5”. For the same molecule, the “activation of PDE4A4” value (PDE4A4) was “slightly enhanced magnitude of activation”, the “PGE2-stimulated cystogenesis of OX161 cells” value (OX161 cells; concentration-dependent) was “attenuated” and the “activation of Ser651Asp-PDE4D5” value (Ser651Asp-PDE4D5) was “comparable increase in activity to that seen when employing wild-type PDE4D5”. For the same molecule, the “activation of short PDE4 isoforms” value [4] was “did not activate”, the “effect on cell number (cytotoxicity)” value (MDCK cells [5]) was “no effect” and the PGE2-stimulated cyst formation (MDCK cells [1]; MR-L2 3 µM, incremental PGE2 concentrations) was “suppressed”. For the same molecule, the forskolin-induced cyst formation (MDCK cells [1]; MR-L2 3 µM, incremental forskolin concentrations) was “suppressed forskolin-induced cyst formation”, the EC50 (MDCK cells [1]; read-out: EC50, suppression of PGE2-induced cyst formation, PGE2 300 nM) was 1000 nM and the “activation of PDE4C3” value (PDE4C3) was “activates”. The “activation of DD1-R499D-PDE4D5” value (DD1-R499D-PDE4D5) was “complete loss of sensitivity to activation”, the “intracellular cAMP elevation in response to forskolin” value (MDCK cells [2]; 1-h pretreatment with MR-L2, forskolin 3 µM) was “significantly suppressed cAMP elevation” and the “extracellular level of cAMP” value (MDCK cells [2]; MR-L2 3 µM, 1 h before forskolin 3 µM) was “significantly reduced”. For the same molecule, the “activation of truncated core catalytic domain of PDE4D” value [6] was “does not activate”, the “reduction in the ATP/DNA ratio” value (MDCK cells [7]) was 15.6 ± 30% and the “activation of S126D:S133D-PDE4D5” value (S126D:S133D-PDE4D5) was “partially restore sensitivity”. For the same molecule, the cell viability [8] was “without adversely affecting cell viability”, the “mode of action on cAMP hydrolysis by PDE4D5” value (human long form PDE4D5) was “reversible, noncompetitive activator” and the “increase in activity over basal levels” value (human long form PDE4D5; maximally effective concentrations of MR-L2) was ~60%. The “activation of PDE4B1” value (PDE4B1) was “activates” and the “PGE2-elicited CFTR activity (membrane depolarization)” value (CFTR; MR-L2 preincubation 40 min) was “clearly suppressed in a concentration-dependent manner”.
For COc1ccc(C2CNC(=O)C2)cc1OC1CCCC1 (stereo not shown) [rolipram, reference compound], the “cystogenesis of OX161 cells” value (OX161 cells; challenge with rolipram, 3D culture) was “enhanced” and the “effect on agonist-driven (PGE2-induced) cyst formation” value (MDCK cells [1]; increasing concentrations of rolipram) was “exacerbates agonist-driven cyst formation in a concentration-dependent manner”.
